We go through one compound from ChEMBL document CHEMBL1157852, “Modulation of doxorubicin activity in cancer cells by conjugation with fatty acyl and terpenyl hydrazones” (Eur J Med Chem, 2010).

pIC50: −log10 of the molar value. Calls of active or inactive are those of the source. The rule behind the calls is not given here.

One test concerns HL-60. The test is described as follows: Cytotoxicity against human HL60 cells assessed as increase in ROS production at 5 uM after 72 hrs by NBT reduction assay relative to control. The format is functional. In outline:
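NBT assay. HL-60 cells (0.5×10⁶/mL) or trypsinised 518A2 cells (5×10⁴/mL) pre-incubated 24 h at 37 °C, then given compound at a final 5 µM for 24 or 72 h. Medium removed; cells incubated with 0.1% NBT for 1 h (HL-60) or 4 h (518A2). Diformazan dissolved in 2 M KOH/DMSO; A630 read against 405 nm. Given as % of untreated controls; double quadruplicates.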

For test [1], the system named is MCF7. The test is described as follows: Cytotoxicity against human topotecan-resistant MCF7 cells after 48 hrs by MTT assay. The class given is functional, cell-based. The conditions noted are these: MCF7, 48 h. In short, it runs like this: (§1)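 MTT assay. Cells seeded and cultured 24 h, then exposed to compound for 24, 48 or 72 h. MTT added to a final 0.05% (HL-60, 518A2) or 0.1% (KB-V1, MCF-7) for 2 h. Formazan dissolved in 10% SDS/DMSO with 0.6% acetic acid; absorbance read at 570 nm against 630 nm background. Viability taken relative to untreated controls (100%). IC50 from concentration-response curves, mean ± SD of four independent experiments.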
(In general: Tetrazolium assays rely on reduction of a dye to a coloured formazan, in cell work by metabolically active cells.)

Test [2] deals with MCF7. In words: Cytotoxicity against human doxorubicin-resistant MCF7 cells by MTT assay. The class given is functional.
Test [3] deals with MCF7. In words: Ratio of compound IC50 to doxorubicin IC50 for human doxorubicin-resistant MCF7 cells. The format is functional.
The test system of the next test is 518A2. In words: Induction of apoptosis in human 518A2 cells assessed as increase of caspase 8 activity at 5 uM measured up to 12 hrs by luminometric assay. The format is functional, cell-based. In short, it runs like this:
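HL-60 and 518A2 cells treated with 5 µM compound and sampled at intervals from 1 to 24 h. Lysed in 50 mM Tris-HCl pH 7.4, 150 mM NaCl, 1% Triton X-100 with protease inhibitors for 15 min at 4 °C, spun at 800 g. Protein measured by Bradford. Caspase-3/7, -8 and -9 activities read with luminogenic peptide substrates; reported as relative luminescence.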

Test [4] is described as follows: Cytotoxicity against human vinblastine-resistant KBV1 cells after 72 hrs by MTT assay in presence of 24 mM ABC transporter inhibitor verapamil hydrochloride. The format is functional, cell-based. The conditions noted are these: KB-V1, 72 h, in the assay text read “24 uM” for “24 mM”. In outline:
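MTT viability assay on P-gp-overexpressing KB-V1/Vbl cells with 24 µM verapamil hydrochloride added before the compound; 72 h exposure. Formazan read at 570/630 nm relative to untreated controls. IC50 from concentration-response curves, mean ± SD of four independent experiments.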

Test [5] has as its system MCF7. In words: Cytotoxicity against human topotecan-resistant MCF7 cells after 72 hrs by MTT assay in presence of […] BCRP inhibitor fumitremorgin C. The conditions noted are these: MCF7, 72 h. The format is functional, cell-based. In short, it runs like this:
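MCF-7/Topo cells grown in E-MEM with 2.2 g/L NaHCO₃, 110 mg/L sodium pyruvate and 5% FCS. Cells were seeded, cultured 24 h, given fumitremorgin C, then exposed to compound for 72 h. MTT was added (final 0.1%) for 2 h, medium discarded, and formazan dissolved in 10% SDS/DMSO with 0.6% acetic acid. A570 (630 background) read versus untreated controls; IC50 from concentration-response curves; four independent experiments, mean ± SD.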

Test [6] in a line: Cytotoxicity against human 518A2 cells after 48 hrs by MTT assay. The format is functional, cell-based. The conditions noted are these: 518A2, 48 h. In short, it runs like this: as §1

What is called pIC50 is the negative decadic logarithm of the IC50, by convention in mol/L. With `COc1cccc2c1C(=O)c1c(O)c3c(c(O)c1C2=O)C[C@@](O)(/C(CO)=N/NC(=O)CCCCCCCCCCC(=O)O[C@@H]1C[C@H](C)CC[C@H]1C(C)C)C[C@@H]3O[C@H]1C[C@H](N)[C@H](O)[C@H](C)O1.Cl`, the Activity was 5.9% in the test with HL-60 and 55 nM in the test with MCF7 [2]. The pIC50 is 5.59 in the test with MCF7 [1], 6.17 in test [4], 7.05 in the test on MCF7 [5] and 6.80 in test [6]. Besides, in the test on MCF7 [3], the “Ratio IC50” value is on record as 1.6. For the same compound, in the test on 518A2, the outcome was inactive.
